Data from ChEMBL document CHEMBL1122854, “Novel bis[1,6-dihydro-6,6-dimethyl-1,3,5-triazine-2,4-diamines] as antitrypanosomal agents” (1985).

Tests used:
Assay type in all cases: functional
Mus musculus [1] = assay: Antitrypanosomal activity was evaluated against Trypanosoma rhodesiense infections in mice, at dose 26 mg/kg, administered subcutaneously; Cures; settings: route subcutaneous
How it was run: (§1)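 IUR/HA Swiss mice (six weeks old, 30-32 g) infected i.p. with Wellcome CT strain T. rhodesiense. A single subcutaneous dose in peanut oil was given about 2 h after inoculation, with five mice per dose level. Positive control was stilbamidine or 2-hydroxystilbamidine isethionate at 40 mg/kg. Deaths before day 4 were scored toxic, and 30-day survivors cured.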

Mus musculus [2] = assay: Antitrypanosomal activity was evaluated against Trypanosoma rhodesiense infections in mice, at dose 53 mg/kg, administered subcutaneously; Cures; settings: route subcutaneous; how it was run: as §1
[3] = tested on: Trypanosoma brucei rhodesiense; assay: Antitrypanosomal activity against Trypanosoma rhodesiense infections in mice, 424 mg/kg administered subcutaneously; settings: route subcutaneous; how it was run: as §1
[4] = tested on: Trypanosoma brucei rhodesiense; assay: Anti-trypanosomal activity against Trypanosoma rhodesiense infections in mice, 26 mg/kg administered subcutaneously; settings: route subcutaneous
How it was run: (§2)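 Six-week-old IUR/HA Swiss mice (30-32 g), 5 per dose, infected ip with 0.5 mL of a 1:50 000 dilution of heparinized heart blood from donor mice infected 3 days before (Wellcome CT strain). Single sc dose in peanut oil about 2 h post-inoculation. Deaths before day 4 counted toxic. ΔMST versus untreated controls; survivors at 30 days counted cured.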

Mus musculus [5] = assay: (§3) Antitrypanosomal activity was evaluated against Trypanosoma rhodesiense infections in mice, at dose 6.6 mg/kg, administered subcutaneously; settings: route subcutaneous; how it was run: as §1
[6] = tested on: Trypanosoma brucei rhodesiense; assay: (§4) Antitrypanosomal activity was evaluated against Trypanosoma rhodesiense infections in mice, at dose 106 mg/kg, administered subcutaneously; settings: route subcutaneous; how it was run: as §1
[7] = tested on: Trypanosoma brucei rhodesiense; assay: Antitrypanosomal activity against Trypanosoma rhodesiense infections in mice, 3.3 mg/kg administered subcutaneously; settings: route subcutaneous; how it was run: as §2
[8] = tested on: Trypanosoma brucei rhodesiense; assay: (§5) Antitrypanosomal activity was evaluated against Trypanosoma rhodesiense infections in mice, at dose 53 mg/kg, administered subcutaneously; settings: route subcutaneous; how it was run: as §2
Mus musculus [9] = assay: Antitrypanosomal activity was evaluated against Trypanosoma rhodesiense infections in mice, at dose 13 mg/kg, administered subcutaneously; Cures; settings: route subcutaneous; how it was run: as §1
[10] = tested on: Trypanosoma brucei rhodesiense; assay: Antitrypanosomal activity against Trypanosoma rhodesiense infections in mice, 6.6 mg/kg administered subcutaneously; settings: route subcutaneous; how it was run: as §2
Mus musculus [11] = assay: as §5; settings: route subcutaneous; how it was run: as §1
[12] = tested on: Trypanosoma brucei rhodesiense; assay: Antitrypanosomal activity was evaluated against Trypanosoma rhodesiense infections in mice, at dose 1.6 mg/kg, administered subcutaneously; settings: route subcutaneous; how it was run: as §2
Mus musculus [13] = assay: Antitrypanosomal activity was evaluated against Trypanosoma rhodesiense infections in mice, at dose 424 mg/kg, administered subcutaneously;Cures; settings: route subcutaneous; how it was run: as §1
Mus musculus [14] = assay: Antitrypanosomal activity was evaluated against Trypanosoma rhodesiense infections in mice, at dose 26 mg/kg, administered subcutaneously;Cures; settings: route subcutaneous; how it was run: as §1
[15] = tested on: Trypanosoma brucei rhodesiense; assay: (§6) Antitrypanosomal activity was evaluated against Trypanosoma rhodesiense infections in mice, at dose 212 mg/kg, administered subcutaneously; settings: route subcutaneous; how it was run: as §2
Mus musculus [16] = assay: Antitrypanosomal activity was evaluated against Trypanosoma rhodesiense infections in mice, at dose 212 mg/kg, administered subcutaneously;Cures; settings: route subcutaneous; how it was run: as §1
Mus musculus [17] = assay: Antitrypanosomal activity was evaluated against Trypanosoma rhodesiense infections in mice, at dose 106 mg/kg, administered subcutaneously; Cures; settings: route subcutaneous; how it was run: as §1
Mus musculus [18] = assay: Antitrypanosomal activity was evaluated against Trypanosoma rhodesiense infections in mice, at dose 424 mg/kg, administered subcutaneously;Toxic; settings: route subcutaneous; how it was run: as §1
Mus musculus [19] = assay: Antitrypanosomal activity was evaluated against Trypanosoma rhodesiense infections in mice, at dose 53 mg/kg, administered subcutaneously;Cures; settings: route subcutaneous; how it was run: as §1
Mus musculus [20] = assay: Antitrypanosomal activity was evaluated against Trypanosoma rhodesiense infections in mice, at dose 106 mg/kg, administered subcutaneously;Toxic; settings: route subcutaneous; how it was run: as §1
Mus musculus [21] = assay: as §6; settings: route subcutaneous; how it was run: as §1
Mus musculus [22] = assay: Antitrypanosomal activity was evaluated against Trypanosoma rhodesiense infections in mice, at dose 424 mg/kg, administered subcutaneously; Cures; settings: route subcutaneous; how it was run: as §1
[23] = tested on: Trypanosoma brucei rhodesiense; assay: Antitrypanosomal activity against Trypanosoma rhodesiense infections in mice, 106 mg/kg administered subcutaneously; settings: route subcutaneous; how it was run: as §2
Mus musculus [24] = assay: Antitrypanosomal activity was evaluated against Trypanosoma rhodesiense infections in mice, at dose 6.6 mg/kg administered subcutaneously; Cures; settings: route subcutaneous; how it was run: as §1
Mus musculus [25] = assay: Antitrypanosomal activity was evaluated against Trypanosoma rhodesiense infections in mice, at dose 1.6 mg/kg, administered subcutaneously; Cures; settings: route subcutaneous; how it was run: as §1
Mus musculus [26] = assay: Antitrypanosomal activity was evaluated against Trypanosoma rhodesiense infections in mice, at dose 13 mg/kg, administered subcutaneously; settings: route subcutaneous; how it was run: as §1
[27] = tested on: Trypanosoma brucei rhodesiense; assay: Antitrypanosomal activity was evaluated against Trypanosoma rhodesiense infections in mice, at dose 26 mg/kg, administered subcutaneously; settings: route subcutaneous; how it was run: as §1
Mus musculus [28] = assay: Antitrypanosomal activity was evaluated against Trypanosoma rhodesiense infections in mice, at dose 3.3 mg/kg, administered subcutaneously; Cures; settings: route subcutaneous; how it was run: as §1
Mus musculus [29] = assay: Antitrypanosomal activity was evaluated against Trypanosoma rhodesiense infections in mice, at dose 26 mg/kg, administered subcutaneously;cures; settings: route subcutaneous; how it was run: as §1
Mus musculus [30] = assay: Antitrypanosomal activity was evaluated against Trypanosoma rhodesiense infections in mice, at dose 106 mg/kg, administered subcutaneously;cures; settings: route subcutaneous; how it was run: as §1
Mus musculus [31] = assay: Antitrypanosomal activity was evaluated against Trypanosoma rhodesiense infections in mice, at dose 212 mg/kg, administered subcutaneously;Toxic; settings: route subcutaneous; how it was run: as §1
Mus musculus [32] = assay: Antitrypanosomal activity was evaluated against Trypanosoma rhodesiense infections in mice, at dose 3.3 mg/kg, administered subcutaneously; settings: route subcutaneous; how it was run: as §2
Mus musculus [33] = assay: Antitrypanosomal activity was evaluated against Trypanosoma rhodesiense infections in mice, at dose 13mg/kg, administered subcutaneously; how it was run: as §2
Mus musculus [34] = assay: as §3; settings: route subcutaneous; how it was run: as §2; remark: listed apart in the source
Mus musculus [35] = assay: Antitrypanosomal activity was evaluated against Trypanosoma rhodesiense infections in mice, at dose 13 mg/kg, administered subcutaneously;Cures; settings: route subcutaneous; how it was run: as §1
Mus musculus [36] = assay: Antitrypanosomal activity was evaluated against Trypanosoma rhodesiense infections in mice, at dose 6.6 mg/kg, administered subcutaneously;Cures; settings: route subcutaneous; how it was run: as §1
Mus musculus [37] = assay: as §4; settings: route subcutaneous; how it was run: as §1
Mus musculus [38] = assay: Antitrypanosomal activity was evaluated against Trypanosoma rhodesiense infections in mice, at dose 26 mg/kg, administered subcutaneously;Toxic; settings: route subcutaneous; how it was run: as §1

CC1(C)N=C(N)N=C(N)N1c1ccc(OCOc2ccc(N3C(N)=NC(N)=NC3(C)C)cc2)cc1.Cl.Cl
Cures (Mus musculus [1]): 3
Cures (Mus musculus [2]): 1
Toxic [3]: 5
Delta MST [4]: 1.8 days
Cures (Mus musculus [5]): 1
Toxic [6]: 5
Delta MST [7]: 1.2 days
Delta MST [8]: 9 days
Cures (Mus musculus [9]): 3
Delta MST [10]: 2.3 days
Toxic (Mus musculus [11]): 2
Delta MST [12]: 1 days

Cl.Cl.NC1=NC(c2ccccc2)N(c2ccc(CCc3ccc(N4C(N)=NC(N)=NC4c4ccccc4)cc3)cc2)C(N)=N1 (stereo unspecified)
Cures (Mus musculus [13]): 3
Cures (Mus musculus [14]): 1
Cures (Mus musculus [2]): 5
Delta MST [4]: 4.1 days
Delta MST [15]: 2.2 days
Delta MST [7]: 0.4 days
Cures (Mus musculus [16]): 4
Delta MST [10]: 0 days
Cures (Mus musculus [17]): 5
Toxic (Mus musculus [18]): 2

CC1(C)N=C(N)N=C(N)N1c1ccc(Cc2ccc(N3C(N)=NC(N)=NC3(C)C)cc2)cc1.Cl.Cl
Cures (Mus musculus [14]): 1
Cures (Mus musculus [19]): 2
Toxic (Mus musculus [20]): 2
Toxic (Mus musculus [21]): 5
Cures (Mus musculus [22]): 5
Delta MST [4]: 4 days
Delta MST [8]: 6.5 days
Delta MST [23]: 8 days

CC1(C)N=C(N)N=C(N)N1c1ccc(-c2ccc(N3C(N)=NC(N)=NC3(C)C)cc2)cc1.Cl.Cl
Toxic (Mus musculus [21]): 5
Cures (Mus musculus [24]): 4
Cures (Mus musculus [25]): 1
Toxic (Mus musculus [26]): 5
Toxic [6]: 5
Delta MST [7]: 9.2 days
Toxic [27]: 5
Delta MST [10]: 7.8 days
Toxic (Mus musculus [11]): 5
Delta MST [12]: 3.7 days
Cures (Mus musculus [28]): 1

Cl.Cl.N=C(N)NC(=N)Nc1ccc(CCc2ccc(NC(=N)N=C(N)N)cc2)cc1
Cures (Mus musculus [29]): 1
Toxic [3]: 5
Delta MST [4]: 3 days
Cures (Mus musculus [30]): 3
Delta MST [15]: 12 days
Toxic (Mus musculus [31]): 2
Delta MST [8]: 1.4 days
Cures (Mus musculus [16]): 2
Delta MST [23]: 8 days

CC1(C)N=C(N)N=C(N)N1c1ccc(C(c2ccc(N3C(N)=NC(N)=NC3(C)C)cc2)c2ccc(N3C(N)=NC(N)=NC3(C)C)cc2)cc1.Cl.Cl
Delta MST (Mus musculus [32]): -0.1 days
Toxic [3]: 5
Delta MST (Mus musculus [33]): 0.1 days
Toxic [6]: 5
Toxic [27]: 5
Delta MST [12]: 0.1 days
Delta MST (Mus musculus [34]): -0.1 days

CC1(C)N=C(N)N=C(N)N1c1ccc(Oc2ccc(N3C(N)=NC(N)=NC3(C)C)cc2)cc1.Cl.Cl
Cures (Mus musculus [35]): 2
Cures (Mus musculus [36]): 1
Toxic [3]: 5
Delta MST [4]: 5 days
Toxic (Mus musculus [37]): 5
Delta MST [7]: 4.2 days
Delta MST [10]: 5.3 days

Cc1cc(N2C(N)=NC(N)=NC2(C)C)ccc1CCc1ccc(N2C(N)=NC(N)=NC2(C)C)cc1C.Cl.Cl
Toxic (Mus musculus [38]): 3
Toxic [3]: 5
Delta MST [4]: 1.4 days
Toxic [6]: 5
Delta MST [7]: 0.4 days
Delta MST [10]: 1 days
Delta MST [12]: 0.8 days
